Data set [1] addresses T1, VP1 capsid protein (Human rhinovirus sp.) (UniProt Q7T664).
T1 sequence (whole entry): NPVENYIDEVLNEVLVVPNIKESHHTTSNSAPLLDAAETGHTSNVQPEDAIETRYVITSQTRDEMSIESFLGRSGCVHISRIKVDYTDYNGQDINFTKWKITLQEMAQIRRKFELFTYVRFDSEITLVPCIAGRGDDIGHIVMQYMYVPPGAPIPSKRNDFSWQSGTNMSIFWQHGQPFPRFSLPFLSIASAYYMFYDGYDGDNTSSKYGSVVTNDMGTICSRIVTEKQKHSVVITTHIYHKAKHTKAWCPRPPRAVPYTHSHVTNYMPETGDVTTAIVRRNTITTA
Description: Inhibition of Rhinovirus B14 capsid infected in human HeLa Rh cells assessed as number of wells with full cytopathic effect at 2 times EC50 concentration after 1st passage measured after 3 days by MTS assay relative to control. It is filed as cell-based. Details: scale not given: the % may be the effect or the level left. The essentials: (§1)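 Confluent HeLa cells were infected with wild-type RV-B14 with compound present at 1x, 2x or 4x in vitro EC₅₀, n=4 wells. Supernatant was diluted 1:10 onto fresh HeLa cells with compound, for four passages. Value is percentage of wells with full CPE.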
In general terms: Cytopathic effects are the visible damage that an infection or toxin causes in cultured cells.

Data set [2] deals with rhinovirus B14. Description: Inhibition of Rhinovirus B14 capsid infected in human HeLa Rh cells assessed as number of wells with full cytopathic effect at 4 times EC50 concentration after 2nd passage measured after 3 days by MTS assay relative to control. It is filed as functional. On the set-up: scale not given: the % may be the effect or the level left. The essentials: as §1

The nature of data set [3]: Selectivity index, ratio of CC50 for human HeLa Rh cells to EC50 for Rhinovirus B14 capsid infected in human HeLa Rh cells. It is filed as toxicity, cell-based. The note with it: read-out: Ratio CC50/EC50. Summed up:
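SI = CC₅₀/EC₅₀ for RV-B14 in HeLa Rh cells, both from the same 3-day 35 °C MTS CPE assay. CC₅₀ was obtained by light-microscope scoring of compound-treated uninfected cells, and EC₅₀ from MTS dose-response. Both values were derived by logarithmic interpolation and reported as median ± median absolute deviation.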

Data set [4] addresses T1, VP1 capsid protein (Human rhinovirus sp.). The data set can be described thus: Inhibition of Rhinovirus B14 capsid infected in human HeLa Rh cells assessed as number of wells with full cytopathic effect at 4 times EC50 concentration after 1st passage measured after 3 days by MTS assay relative to control. On the set-up: scale not given: the % may be the effect or the level left. The class given is cell-based. Summed up:
as §1

Data set [5] shares this target. The data set can be described thus: Inhibition of Rhinovirus B14 capsid infected in human HeLa Rh cells assessed as number of wells with full cytopathic effect at EC50 concentration after 1st passage measured after 3 days by MTS assay relative to control. The class given is cell-based. Details: scale not given: the % may be the effect or the level left. The essentials:
as §1

A short description of data set [6]: Cytotoxicity against human HeLa Rh cells assessed as reduction in cell viability after 3 days by MTS assay. It is filed as cell-based. (In general: Formazan colour is commonly taken as a measure of viable cells.)
For data set [7], the target named is T1, VP1 capsid protein (Human rhinovirus sp.). The data set can be described thus: Inhibition of Rhinovirus B14 capsid infected in human HeLa Rh cells assessed as number of wells with full cytopathic effect at 4 times EC50 concentration after 4th passage measured after 3 days by MTS assay relative to control. It is filed as cell-based. On the set-up: scale not given: the % may be the effect or the level left. Summed up:
as §1

The target is the same in data set [8]. Description: Inhibition of Rhinovirus B14 capsid infected in human HeLa Rh cells assessed as number of wells with full cytopathic effect at 4 times EC50 concentration after 3rd passage measured after 3 days by MTS assay relative to control. It is filed as cell-based. On the set-up: scale not given: the % may be the effect or the level left. Summed up: as §1

The target is the same in data set [9]. Description: Inhibition of capsid of VP1 A150V mutant harboring Rhinovirus B14 assessed as reduction of virus induced cytopathic effect at 2 times EC50 concentration after 4th passage measured after 3 days by MTS assay. The essentials:
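After four passages of RV-B14 on HeLa cells with compound at 1x, 2x or 4x in vitro EC₅₀ (supernatant transferred 1:10 each passage), virus harvested at passage 4 was sequenced for the VP1 region by Sanger sequencing.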

For data set [10] the target is unchanged. Description: Inhibition of capsid of VP1 A150V mutant harboring Rhinovirus B14 assessed as reduction of virus induced cytopathic effect at 4 times EC50 concentration after 4th passage measured after 3 days by MTS assay.
For data set [11] the target is unchanged. Description: Inhibition of Rhinovirus B14 capsid infected in human HeLa Rh cells assessed as number of wells with full cytopathic effect at EC50 concentration after 3rd passage measured after 3 days by MTS assay relative to control. On the set-up: scale not given: the % may be the effect or the level left. It is filed as cell-based. Summed up: as §1
The target is the same in data set [12]. Description: Inhibition of Rhinovirus B14 capsid infected in human HeLa Rh cells assessed as number of wells with full cytopathic effect at 2 times EC50 concentration after 4th passage measured after 3 days by MTS assay relative to control. It is filed as cell-based. Details: scale not given: the % may be the effect or the level left. Summed up:
as §1

In data set [13] the test system is rhinovirus B14. Description: Antiviral activity against Rhinovirus B14 infected in human HeLa Rh cells assessed as reduction in viral replication at 1 uM administered at >= 2 hrs post infection measured after 8 hrs post infection by RT-qPCR analysis. It is filed as functional, organism-based. Summed up:
(§2)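 HeLa Rh cells adhered overnight, then given 1 µM compound 2 h before, at, or 2, 4 or 6 h after RV-B14 infection. Untreated infected cells served as controls. Cells lysed at 8 h post-infection, DNases heat-inactivated at 75 °C for 15 min. Intracellular viral RNA measured by SYBR one-step qRT-PCR against a gBlock standard series, reported as genome equivalents per sample.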
(In general: In qPCR the cycle at which signal appears reflects the starting amount.)

Data set [14] deals with T1, VP1 capsid protein (Human rhinovirus sp.). The data set can be described thus: Inhibition of Rhinovirus B14 capsid infected in human HeLa Rh cells assessed as number of wells with full cytopathic effect at 2 times EC50 concentration after 3rd passage measured after 3 days by MTS assay relative to control. It is filed as cell-based. Details: scale not given: the % may be the effect or the level left. The essentials:
as §1

For data set [15] the target is unchanged. The data set can be described thus: Inhibition of capsid of VP1 C199W mutant harboring Rhinovirus B14 assessed as reduction of virus induced cytopathic effect at 1 times EC50 concentration after 4th passage measured after 3 days by MTS assay.
Data set [16] has the same target. Description: Inhibition of Rhinovirus B14 capsid infected in human HeLa Rh cells assessed as reduction in viral replication at 1 uM administered 2 hrs before infection measured after 8 hrs post infection by RT-qPCR analysis. The class given is cell-based. The essentials:
as §2

Data set [17] has the same target. Description: Inhibition of Rhinovirus B14 capsid infected in human HeLa Rh cells assessed as number of wells with full cytopathic effect at EC50 concentration after 2nd passage measured after 3 days by MTS assay relative to control. On the set-up: scale not given: the % may be the effect or the level left. The class given is cell-based. Summed up:
as §1

The target is the same in data set [18]. Description: Inhibition of Rhinovirus B14 capsid infected in human HeLa Rh cells assessed as number of wells with full cytopathic effect at 2 times EC50 concentration after 2nd passage measured after 3 days by MTS assay relative to control. It is filed as cell-based. Details: scale not given: the % may be the effect or the level left. Summed up:
as §1

For data set [19], the system named is rhinovirus B14. The data set can be described thus: Antiviral activity against Rhinovirus B14 infected in human HeLa Rh cells assessed as reduction in viral replication at 1 uM administered at the time of infection measured after 8 hrs post infection by RT-qPCR analysis. The class given is functional, organism-based. Summed up: as §2
Data set [20] concerns the target T1, VP1 capsid protein (Human rhinovirus sp.). Description: Inhibition of capsid of VP1 V191E mutant harboring Rhinovirus B14 assessed as reduction of virus induced cytopathic effect at 2 times EC50 concentration after 4th passage measured after 3 days by MTS assay.
For data set [21] the target is unchanged. The data set can be described thus: Inhibition of Rhinovirus B14 capsid infected in human HeLa Rh cells assessed as number of wells with full cytopathic effect at EC50 concentration after 4th passage measured after 3 days by MTS assay relative to control. The class given is cell-based. On the set-up: scale not given: the % may be the effect or the level left. The essentials:
as §1

Molecules are shown by their SMILES. Calls of active or inactive are those of the source. No cut-off for these calls is given here.

On to `Cn1cc(-c2ccc(CC(O)c3ccc(-n4cccn4)cc3)c([N+](=O)[O-])c2)cn1` (racemic), for which the Activity (in data set [1]; in the data set on rhinovirus B14 [2]; in data set [4]; in data set [5]; in data set [7]; in data set [8]) was 0% each time. Further, the Activity in data set [11] is 50%; in data set [12], 50%; in data set [14], 0%; in data set [17], 0%; in data set [18], 0%; in [21], 50%. Moreover, the selectivity ratio in data set [3] is 1240 to 5000. The CC50 – broadly, the concentration at which the toxic effect on the cells reaches its halfway point – at 72 h in data set [6] was 247 to 1000 µM. The inhibition result in data set [9], in data set [15] and in data set [16] was “Active” throughout. The inhibition entry in data set [10] and in data set [20] was “inactive” each time. The outcome with rhinovirus B14 [13] was inactive. Besides, the outcome with rhinovirus B14 [19] was Active.

These data come from ChEMBL document CHEMBL4196178, “Structure-Based Drug Design of Potent Pyrazole Derivatives against Rhinovirus Replication” (J Med Chem, 2018).
